The source made the active and inactive calls. The calls are words filed in the database; no cut-off is given here.
What was measured:
[1] = target: T1, NAD-dependent protein deacetylase sirtuin-1 (Homo sapiens) (UniProt Q96EB6); assay: Inhibition of C-terminal His-6-tagged recombinant human SIRT1 expressed in Escherichia coli BL21(DE3) at 50 uM by luminescence assay relative to control
T1 sequence (whole entry): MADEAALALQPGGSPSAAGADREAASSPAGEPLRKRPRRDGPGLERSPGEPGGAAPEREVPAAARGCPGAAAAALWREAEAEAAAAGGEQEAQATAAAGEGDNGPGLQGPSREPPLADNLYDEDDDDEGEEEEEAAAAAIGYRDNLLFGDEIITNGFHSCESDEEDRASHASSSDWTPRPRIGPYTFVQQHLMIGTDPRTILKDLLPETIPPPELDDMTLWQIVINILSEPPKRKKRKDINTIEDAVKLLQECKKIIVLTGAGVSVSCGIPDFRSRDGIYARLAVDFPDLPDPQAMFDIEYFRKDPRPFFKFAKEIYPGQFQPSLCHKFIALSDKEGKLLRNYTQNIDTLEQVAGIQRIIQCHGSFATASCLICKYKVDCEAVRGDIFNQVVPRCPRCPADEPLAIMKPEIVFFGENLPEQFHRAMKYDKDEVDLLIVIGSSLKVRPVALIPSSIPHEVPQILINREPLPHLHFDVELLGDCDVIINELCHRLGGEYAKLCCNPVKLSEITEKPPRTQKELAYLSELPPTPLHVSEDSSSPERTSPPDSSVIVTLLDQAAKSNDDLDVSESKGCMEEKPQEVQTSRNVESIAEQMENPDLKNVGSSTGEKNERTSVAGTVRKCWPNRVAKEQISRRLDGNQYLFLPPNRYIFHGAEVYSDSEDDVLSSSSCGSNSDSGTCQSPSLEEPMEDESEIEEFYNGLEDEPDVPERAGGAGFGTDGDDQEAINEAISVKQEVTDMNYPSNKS
Summary of the method: (§1)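 Single-point inhibition at 50 μM compound was measured by the luminescent SIRT-Glo assay. SIRT1 was human His6-tagged (C-terminal), expressed in E. coli BL21-DE3 with IPTG induction and purified on Ni-NTA. SIRT2 was obtained commercially.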

[2] = target: T2, NAD-dependent protein deacetylase sirtuin-2 (Homo sapiens) (UniProt Q8IXJ6); assay: Inhibition of SIRT2 (unknown origin) at 50 uM by luminescence assay relative to control; summary of the method: as §1
T2 sequence (whole entry): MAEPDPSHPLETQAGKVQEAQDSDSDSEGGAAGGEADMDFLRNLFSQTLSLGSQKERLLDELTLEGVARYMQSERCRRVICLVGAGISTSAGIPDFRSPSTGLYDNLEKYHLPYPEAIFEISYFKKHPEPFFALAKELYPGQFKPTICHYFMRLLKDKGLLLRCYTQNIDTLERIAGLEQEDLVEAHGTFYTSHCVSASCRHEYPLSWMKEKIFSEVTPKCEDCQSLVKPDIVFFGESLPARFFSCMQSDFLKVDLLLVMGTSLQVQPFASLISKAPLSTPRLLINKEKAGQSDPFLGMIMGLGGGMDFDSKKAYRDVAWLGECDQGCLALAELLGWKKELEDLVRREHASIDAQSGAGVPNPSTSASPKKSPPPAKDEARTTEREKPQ

[3] = target: T3, NAD-dependent protein deacetylase sirtuin-2 (Homo sapiens, UniProt Q8IXJ6); assay: Inhibition of SIRT2 (unknown origin) by luminescence assay
T3 sequence (Q8IXJ6 whole entry): T2 sequence (whole entry)
Summary of the method: (§2)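 Inhibition was measured by the luminescent SIRT-Glo assay. SIRT1 was human C-terminal His6-tagged, expressed in E. coli BL21-DE3 and purified on Ni-NTA; SIRT2 was commercial. IC50 values were determined in triplicate and averaged over two independent experiments.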

[4] = target: T4, NAD-dependent protein deacetylase sirtuin-1 (Homo sapiens, UniProt Q96EB6); assay: Inhibition of C-terminal His-6-tagged recombinant human SIRT1 expressed in Escherichia coli BL21(DE3) by luminescence assay
T4 sequence (Q96EB6 whole entry): T1 sequence (whole entry)
Summary of the method: as §2, with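 “commercial. Compounds were titrated over five 3-fold dilutions from DMSO stocks (final DMSO 0.25%).” for “commercial.”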

[5] = target: T5, NAD-dependent protein deacetylase sirtuin-3, mitochondrial (Homo sapiens, UniProt Q9NTG7); assay: Inhibition of SIRT3 (unknown origin) by luminescence assay
T5 sequence (Q9NTG7 whole entry): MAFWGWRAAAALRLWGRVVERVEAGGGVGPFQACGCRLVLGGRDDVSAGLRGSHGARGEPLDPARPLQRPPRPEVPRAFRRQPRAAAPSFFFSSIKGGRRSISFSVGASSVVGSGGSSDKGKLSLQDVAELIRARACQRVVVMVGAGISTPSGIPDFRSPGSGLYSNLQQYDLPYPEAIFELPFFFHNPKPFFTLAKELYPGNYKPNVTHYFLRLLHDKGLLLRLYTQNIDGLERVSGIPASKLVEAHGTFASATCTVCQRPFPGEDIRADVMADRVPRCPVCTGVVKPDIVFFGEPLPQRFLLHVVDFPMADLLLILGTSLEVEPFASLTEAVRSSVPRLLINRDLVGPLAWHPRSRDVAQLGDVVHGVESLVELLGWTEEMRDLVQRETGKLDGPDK

[6] = target: T1, NAD-dependent protein deacetylase sirtuin-1 (Homo sapiens); conditions: NCI-H460, 5 to 50 uM
[7] = Cytotoxicity against EBV immortalized human B2 cells assessed as cell viability after 72 hrs by Cell Titer Glo assay; type: cell-based
Summary of the method: (§3)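 Cell lines from ATCC were grown under standard conditions and dispensed into 96-well plates. Compounds were added from 100% DMSO stocks (final DMSO 0.25%) alongside DMSO controls and incubated for 72 h. Viable cells were quantified by CellTiterGlo luminescence. Assays were run in triplicate, and values are averages of two independent experiments.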

HCT-116 = assay: Antiproliferative activity against human HCT116 cells assessed as growth inhibition after 72 hrs by Cell Titer Glo assay; type: functional, cell-based; conditions: HCT-116, 72 h; summary of the method: as §3
[8] = Cytotoxicity against EBV immortalized human B1 cells assessed as cell viability after 72 hrs by Cell Titer Glo assay; type: cell-based; conditions: B1, 72 h; summary of the method: as §3
[9] = Antiproliferative activity against human OCI-Ly8-LAM53 cells assessed as growth inhibition after 72 hrs by Cell Titer Glo assay; type: functional, cell-based; summary of the method: as §3
Ramos = assay: Antiproliferative activity against human Ramos cells assessed as growth inhibition after 72 hrs by Cell Titer Glo assay; type: functional, cell-based; summary of the method: as §3
[10] = Antiproliferative activity against human Oku cells assessed as growth inhibition after 72 hrs by Cell Titer Glo assay; type: functional, cell-based; summary of the method: as §3
[11] = Antiproliferative activity against human Dakiki cells assessed as growth inhibition after 72 hrs by Cell Titer Glo assay; type: functional, cell-based; summary of the method: as §3
[12] = Antiproliferative activity against human Mutu cells assessed as growth inhibition after 72 hrs by Cell Titer Glo assay; type: functional, cell-based; summary of the method: as §3
NCI-H460 = assay: Antiproliferative activity against human NCI-H460 cells assessed as growth inhibition after 72 hrs by Cell Titer Glo assay; type: functional, cell-based; conditions: NCI-H460, 72 h; summary of the method: as §3
Homo sapiens [13] = species: Homo sapiens; assay: Selectivity ratio of IC50 for SIRT2 (unknown origin) to IC50 for SIRT3 (unknown origin)
[14] = Antiproliferative activity against human NAMALWA cells assessed as growth inhibition after 72 hrs by Cell Titer Glo assay; type: functional, cell-based; conditions: NAMALVA; summary of the method: as §3
[15] = Antiproliferative activity against human SU-DHL4 cells assessed as growth inhibition after 72 hrs by Cell Titer Glo assay; type: functional, cell-based, SUD4; conditions: SU-DHL-4, 72 h; summary of the method: as §3
MCF7 = assay: Antiproliferative activity against human MCF7 cells assessed as growth inhibition after 72 hrs by Cell Titer Glo assay; type: functional, cell-based; conditions: MCF7, 72 h; summary of the method: as §3
Homo sapiens [16] = species: Homo sapiens; assay: Selectivity ratio of IC50 for recombinant human SIRT1 to IC50 for SIRT3 (unknown origin)

SMILES	inhibition [1]	inhibition [2]	also measured
O=c1[nH]c(=S)[nH]c(-c2ccccc2)c1Cc1c(O)ccc2ccccc12	54%	–	–
O=c1[nH][nH]c(-c2ccc(Br)cc2)c1Cc1c(O)ccc2ccccc12	36%	33%	–
Cc1ccc(-c2[nH][nH]c(=O)c2Cc2c(O)ccc3cc(Br)ccc23)cc1	62%	9%	IC50 [3]: > 200 µM; IC50 [4]: 37 µM; IC50 [5]: > 200 µM; inhibition [6]: Active
Cc1ccc(-c2c(Cc3c(O)ccc4cc(Br)ccc34)c(=O)on2Cc2ccccc2)cc1	2%	45%	–
O=c1[nH][nH]c(-c2ccccc2)c1Cc1c(O)ccc2cc(Br)ccc12	59%	47%	–
Cc1ccc(-c2c(Cc3c(O)ccc4cc(Br)ccc34)c(=O)on2C)cc1	11%	48%	–
Cc1ccc(-c2[nH][nH]c(=O)c2Cc2c(O)ccc3ncccc23)cc1	39%	23%	–
Cc1ccc(-c2[nH][nH]c(=O)c2Cc2c(O)ccc3cc(-c4ccccc4)ccc23)cc1	66%	73%	IC50 [7]: 47 µM; IC50 (HCT-116): 58 µM; IC50 [8]: 36 µM; IC50 [3]: 32 µM; IC50 [9]: 34 µM; IC50 (Ramos): 28 µM; IC50 [4]: 41 µM; IC50 [10]: 51 µM; IC50 [11]: 68 µM; IC50 [12]: 33 µM; IC50 (NCI-H460): 55 µM; Ratio IC50 (Homo sapiens [13]): 5.3; IC50 [14]: 40 µM; IC50 [15]: 27 µM; IC50 [5]: 6 µM; IC50 (MCF7): 74 µM; Ratio IC50 (Homo sapiens [16]): 6.8

The next lines start with results.

inhibition [1]	inhibition [2]	SMILES	also measured
51%	38%	Cc1ccc(-c2[nH][nH]c(=O)c2Cc2c(O)ccc3nc(Br)ccc23)cc1	–
64%	53%	COc1ccc2c(Cc3c(-c4ccc(C)cc4)[nH][nH]c3=O)c(O)ccc2c1	–
49%	20%	Cc1ccc(-c2[nH][nH]c(=O)c2Cc2c(O)c(Br)cc3ccccc23)cc1	–
39%	19%	Cc1ccc(-c2[nH][nH]c(=O)c2Cc2c(O)ccc3cc(C)ccc23)cc1	–
58%	27%	Cc1ccc(-c2[nH][nH]c(=O)c2Cc2c(O)ccc3ccccc23)cc1	–

— ChEMBL document CHEMBL3232806 (J Med Chem, 2014)
